Assays:
Trypanosoma cruzi = test: Effective concentration required to inhibit the growth of mammalian stage of Trypanosoma cruzi grown in murine 3T3 fibroblasts; type: functional; details: read-out: ED50 (the source's name)
How it was run: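 Tulahuen strain stably carrying E. coli lacZ. Mammalian stages are cocultured with mouse 3T3 fibroblasts in RPMI 1640 with 10% FBS at 37 °C, 5% CO₂. Intracellular growth is followed by a colorimetric β-galactosidase read-out. Assays were run twice.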

[1] = In vitro inhibition of Trypanosoma cruzi GAPDH.
How it was run: (§1)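 Spectrophotometric assay at 23 °C in 0.10 M triethanolamine/HCl, pH 7.5. Enzyme starts the reaction and inhibitors are in 5% DMSO-d₆. Initial rates over 0–2 min are compared with control. IC50 comes from ≥5 concentrations, or is extrapolated from ≥3 concentrations when above 50 µM.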

[2] = In vitro inhibition of rabbit muscle GAPDH.; design: species or system Oryctolagus cuniculus; how it was run: as §1
[3] = molecular target: Glyceraldehyde-3-phosphate dehydrogenase, glycosomal (Leishmania mexicana, UniProt Q27890); test: Inhibitory activity against Leishmania mexicana GAPDH
Chain of Glyceraldehyde-3-phosphate dehydrogenase, glycosomal (Q27890 whole entry, looked up): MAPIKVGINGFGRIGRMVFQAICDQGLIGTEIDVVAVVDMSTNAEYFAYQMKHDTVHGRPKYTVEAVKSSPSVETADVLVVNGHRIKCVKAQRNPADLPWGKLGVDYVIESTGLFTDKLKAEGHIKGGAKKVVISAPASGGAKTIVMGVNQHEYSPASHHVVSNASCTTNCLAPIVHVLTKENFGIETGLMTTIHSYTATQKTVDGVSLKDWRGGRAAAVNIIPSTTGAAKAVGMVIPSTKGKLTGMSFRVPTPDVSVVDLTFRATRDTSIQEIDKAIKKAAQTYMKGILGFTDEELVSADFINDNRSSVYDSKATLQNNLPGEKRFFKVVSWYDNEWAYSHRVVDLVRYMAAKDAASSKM
How it was run: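 Spectrophotometric GAPDH assay at 23 °C in 0.10 M triethanolamine/HCl pH 7.5, read as NADH formation at 340 nm. Final: 5.0 mM MgSO4, 1.0 mM EDTA, 12.8 mM KH2PO4, 1.0 mM DTT, 1.0 mM NaN3, 0.45 mM NAD+, 1.87 mM fresh glyceraldehyde-3-phosphate, 5% DMSO-d6. Started with enzyme. Initial rates 0–2 min as % of control. IC50 from ≥5 concentrations (≤50 µM) or extrapolated from ≥3.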

NIH3T3 = test: Effective concentration required to inhibit the growth of murine 3T3 fibroblasts; type: functional; details: Mus musculus, read-out: ED50 (the source's name)
Trypanosoma brucei = test: Effective concentration required to block the growth of bloodstream Trypanosoma brucei; type: functional; details: read-out: ED50 (the source's name)
How it was run: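 Bloodstream-form strain 427 trypomastigotes are grown in HMI-9 with 10% FBS at 37 °C, 5% CO₂. Triplicate wells are seeded at 5 × 10³ parasites per well with serially diluted drug. Growth is read with Alamar Blue at 48 h. Assays were run twice.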

[4] = In vitro inhibition of Trypanosoma brucei GAPDH.; how it was run: as §1

| SMILES | EC50 (Trypanosoma cruzi) | IC50 [1] | IC50 [2] | IC50 [3] | EC50 (NIH3T3) | EC50 (Trypanosoma brucei) | IC50 [4] |
| --- | --- | --- | --- | --- | --- | --- | --- |
| O=C(N[C@@H]1[C@H](O)[C@@H](CO)O[C@H]1n1cnc2c(NCc3cc(O)cc4ccccc34)ncnc21)c1cc(Cl)cc(Cl)c1 | 41 µM | 40 µM | > 50 µM | 25 µM | 43 µM | 12 µM | 55 µM |
| O=C(N[C@@H]1[C@H](O)[C@@H](CO)O[C@H]1n1cnc2c(NCc3cccc4ccccc34)ncnc21)c1cccc(Cl)c1 | – | – | – | 6 µM | – | – | – |
| COc1ccc(C(=O)N[C@@H]2[C@H](O)[C@@H](CO)O[C@H]2n2cnc3c(NCc4cccc5ccccc45)ncnc32)cc1O | – | – | – | 37 µM | – | – | – |
| COc1cc(C(=O)N[C@@H]2[C@H](O)[C@@H](CO)O[C@H]2n2cnc3c(NCc4cccc5ccccc45)ncnc32)ccc1O | – | – | – | 10 µM | – | – | – |
| COc1cc(OC)cc(C(=O)N[C@@H]2[C@H](O)[C@@H](CO)O[C@H]2n2cnc3c(NCc4cc(OC)cc5ccccc45)ncnc32)c1 | 35 µM | 7 µM | > 50 µM | 2 µM | > 50 µM | 35 µM | 5 µM |
| COc1ccc(C(=O)N[C@@H]2[C@H](O)[C@@H](CO)O[C@H]2n2cnc3c(NCc4cccc5ccccc45)ncnc32)cc1OC | 22 µM | 7 µM | > 50 µM | 4 µM | > 55 µM | 36 µM | 47 µM |
| O=C(N[C@@H]1[C@H](O)[C@@H](CO)O[C@H]1n1cnc2c(NCc3cccc4ccccc34)ncnc21)c1cc(O)cc(O)c1 | > 50 µM | 14 µM | > 50 µM | 5 µM | > 50 µM | 50 µM | 26 µM |
| COc1cc(OC)cc(C(=O)N[C@@H]2[C@H](O)[C@@H](CO)O[C@H]2n2cnc3c(NCc4cc(O)cc5ccccc45)ncnc32)c1 | > 50 µM | 10 µM | > 50 µM | 2 µM | > 50 µM | 38 µM | 8 µM |
| O=C(N[C@@H]1[C@H](O)[C@@H](CO)O[C@H]1n1cnc2c(NCc3cc(O)cc4ccccc34)ncnc21)c1cccc(Cl)c1 | 30 µM | 12 µM | > 50 µM | 4 µM | > 50 µM | 16 µM | 25 µM |
| COc1cc(OC)cc(C(=O)N[C@@H]2[C@H](O)[C@@H](CO)O[C@H]2n2cnc3c(NCc4cccc5ccccc45)ncnc32)c1 | 8 µM | 7 µM | > 50 µM | 2 µM | 40 µM | 17 µM | 7 µM |
| O=C(N[C@@H]1[C@H](O)[C@@H](CO)O[C@H]1n1cnc2c(NCc3cccc4ccccc34)ncnc21)c1ccc(O)c(O)c1 | – | – | – | 18 µM | – | – | – |
| COc1ccc(C(=O)N[C@@H]2[C@H](O)[C@@H](CO)O[C@H]2n2cnc3c(NCc4cccc5ccccc45)ncnc32)cc1 | – | – | – | 100 µM | – | – | – |
| COc1ccc(C(=O)N[C@@H]2[C@H](O)[C@@H](CO)O[C@H]2n2cnc3c(NCc4cccc5ccccc45)ncnc32)cc1OC(C)=O | – | – | – | 78 µM | – | – | – |
| O=C(N[C@@H]1[C@H](O)[C@@H](CO)O[C@H]1n1cnc2c(NCc3cccc4ccccc34)ncnc21)c1ccc(O)cc1 | – | – | – | 80 µM | – | – | – |
| COc1cccc(C(=O)N[C@@H]2[C@H](O)[C@@H](CO)O[C@H]2n2cnc3c(NCc4cc(O)cc5ccccc45)ncnc32)c1 | > 50 µM | 12 µM | > 50 µM | 6 µM | > 50 µM | 35 µM | 25 µM |
| COc1cc(C(=O)N[C@@H]2[C@H](O)[C@@H](CO)O[C@H]2n2cnc3c(NCc4cccc5ccccc45)ncnc32)ccc1OC(C)=O | – | – | – | 10 µM | – | – | – |
| COc1cccc(C(=O)N[C@@H]2[C@H](O)[C@@H](CO)O[C@H]2n2cnc3c(NCc4cccc5ccccc45)ncnc32)c1 | 10 µM | 12 µM | > 50 µM | 6 µM | 40 µM | 18 µM | 25 µM |
| Nc1ncnc2c1ncn2C1O[C@H](CNC(=O)CC2CCCCC2)[C@@H](O)[C@H]1O (stereo not given in full) | – | – | – | 250 µM | – | – | – |
| Nc1ncnc2c1ncn2C1O[C@H](CNC(=O)C(c2ccccc2)c2ccccc2)[C@@H](O)[C@H]1O (stereo not given in full) | – | – | – | 250 µM | – | – | – |

| SMILES | EC50 (Trypanosoma cruzi) | IC50 [1] | IC50 [2] | IC50 [3] | EC50 (NIH3T3) | EC50 (Trypanosoma brucei) | IC50 [4] |
| --- | --- | --- | --- | --- | --- | --- | --- |
| COc1cccc(C(=O)N[C@@H]2[C@H](O)[C@@H](CO)O[C@H]2n2cnc3c(NCc4ccc(OC)c5ccccc45)ncnc32)c1 | 12 µM | 50 µM | > 50 µM | 6 µM | 50 µM | 10 µM | 26 µM |
| COc1cc(OC)cc(C(=O)N[C@@H]2C(Cn3cnc4c(NCc5ccccc5Sc5ccccc5CO)ncnc43)OC(CO)[C@@H]2O)c1 (stereo not given in full) | – | – | – | 75 µM | – | – | – |
| O=C(N[C@@H]1[C@H](O)[C@@H](CO)O[C@H]1n1cnc2c(NCc3cccc4ccccc34)ncnc21)c1cccc(O)c1 | – | – | – | 25 µM | – | – | – |
| COc1cc(OC)cc(C(=O)N[C@@H]2C(Cn3cnc4c(Nc5ccc6ccccc6c5)ncnc43)OC(CO)[C@@H]2O)c1 (stereo not given in full) | – | – | – | 60 µM | – | – | – |
| COc1cc(CNc2ncnc3c2ncn3[C@@H]2O[C@H](CO)[C@@H](O)[C@H]2NC(=O)c2cc(Cl)cc(Cl)c2)c2ccccc2c1 | 16 µM | 40 µM | > 50 µM | 25 µM | 32 µM | 16 µM | 45 µM |
| CC(=O)Oc1ccc(C(=O)N[C@@H]2[C@H](O)[C@@H](CO)O[C@H]2n2cnc3c(NCc4cccc5ccccc45)ncnc32)cc1OC(C)=O | – | – | – | 25 µM | – | – | – |
| O=C(N[C@@H]1[C@H](O)[C@@H](CO)O[C@H]1n1cnc2c(NCc3cccc4ccccc34)ncnc21)c1ccc(Cl)cc1 | – | – | – | 100 µM | – | – | – |
| CC(=O)Oc1ccc(C(=O)N[C@@H]2[C@H](O)[C@@H](CO)O[C@H]2n2cnc3c(NCc4cccc5ccccc45)ncnc32)cc1 | – | – | – | 100 µM | – | – | – |
| COc1cc(OC)cc(C(=O)N[C@@H]2C(Cn3cnc4c(N)ncnc43)OC(CNC(=O)C(c3ccccc3)c3ccccc3)[C@@H]2O)c1 (stereo not given in full) | – | – | – | 60 µM | – | – | – |
| COc1cc(OC)cc(C(=O)N[C@@H]2C(Cn3cnc4c(NCc5ccccc5)ncnc43)OC(CO)[C@@H]2O)c1 (stereo not given in full) | – | – | – | 20 µM | – | – | – |
| COc1cc(OC)cc(C(=O)N[C@@H]2C(Cn3cnc4c(NCc5ccccc5C)ncnc43)OC(CO)[C@@H]2O)c1 (stereo not given in full) | – | – | – | 25 µM | – | – | – |
| COc1cc(OC)cc(C(=O)N[C@@H]2C(Cn3cnc4c(N)ncnc43)OC(CNC(=O)CC3CCCCC3)[C@@H]2O)c1 (stereo not given in full) | – | – | – | 100 µM | – | – | – |
| COc1cc(OC)cc(C(=O)N[C@@H]2C(Cn3cnc4c(NC5CCCc6ccccc65)ncnc43)OC(CO)[C@@H]2O)c1 (stereo not given in full) | – | – | – | 75 µM | – | – | – |
| COc1cc(OC)cc(C(=O)N[C@@H]2C(Cn3cnc4c(NC(c5ccccc5)c5ccccc5)ncnc43)OC(CO)[C@@H]2O)c1 (stereo not given in full) | – | – | – | 55 µM | – | – | – |
| COc1cc(OC)cc(C(=O)N[C@@H]2C(Cn3cnc4c(NCc5cccc(C)c5)ncnc43)OC(CO)[C@@H]2O)c1 (stereo not given in full) | – | – | – | 25 µM | – | – | – |
| CN(C)c1cccc(C(=O)N[C@@H]2[C@H](O)[C@@H](CO)O[C@H]2n2cnc3c(NCc4cccc5ccccc45)ncnc32)c1 | – | – | – | 25 µM | – | – | – |
| CC(=O)Oc1cccc(C(=O)N[C@@H]2[C@H](O)[C@@H](CO)O[C@H]2n2cnc3c(NCc4cccc5ccccc45)ncnc32)c1 | – | – | – | 50 µM | – | – | – |
| O=C(Cn1ccnc1[N+](=O)[O-])NCc1ccccc1 [BENZNIDAZOLE] | 0.5 µM | – | > 50 µM | – | > 50 µM | – | – |
